Source: ChEMBL document CHEMBL4229550, “An antimycobacterial pleuromutilin analogue effective against dormant bacilli” (Bioorg Med Chem, 2018)
Converted amounts (≈) assume the structure as drawn. The source made the active and inactive calls. The rule behind the calls is not given here.

Legend:
[1] = tested on: Escherichia coli; assay: Inhibition of protein translation/transcription in Escherichia coli S30 cell extract at 0.1 ug/ml using circular DNA with pBESTluc after 60 mins by luciferase reporter gene assay; type: functional
In short: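 Coupled transcription/translation used E. coli S30 extract, amino acid mix and premix, with the pBESTluc template carrying firefly luciferase under the tac promoter. Compounds were added in DMSO and reactions were started with DNA. Incubation was 60 min at 37 °C, stopped on ice, and luciferase was read after adding assay substrate.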

[2] = tested on: Mycobacterium tuberculosis; assay: Antibacterial activity against replicating Mycobacterium tuberculosis H37Rv incubated for 15 days under aerobic condition by MABA; type: functional; settings: 360 h, read-out: MIC100
In short: (§1)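 Mtb H37Rv grown in 7H9/OADC at 37 °C with shaking to OD600 0.5. The 0.5-OD culture is exposed aerobically to serial dilutions for 15 days at 37 °C. Resazurin (0.02% stock) is then added for 4 h at 37 °C with shaking.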

[3] = tested on: Mycolicibacterium smegmatis; assay: Antibacterial activity against Mycobacterium smegmatis ATCC 607 incubated for 48 hrs under aerobic condition by MABA; type: functional; settings: ATCC 607, 48 h, read-out: MIC100
In short: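 Mid-log culture at OD 0.5 was incubated with serial dilutions aerobically at 37 °C for 48 h. Resazurin was then added from a 0.08% stock for 1 h. MIC100 was the lowest concentration that stayed blue; absorbance was also read at 570/600 nm.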

[4] = tested on: Streptococcus salivarius; assay: Antibacterial activity against Streptococcus salivarius […] incubated for 24 hrs under aerobic condition by MABA; type: functional; settings: read-out: MIC100
In short: (§2)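 Resazurin was then added from a 0.08% stock for 1 h. MIC100 was the lowest concentration where the dye stayed blue (pink means growth). Absorbance was also read at 570 and 600 nm.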

[5] = tested on: Enterococcus faecalis; assay: Antibacterial activity against Enterococcus faecalis ATCC 19433 incubated for 24 hrs under aerobic condition by MABA; type: functional; settings: ATCC 19433, 24 h, read-out: MIC100
In short: (§3)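 Mid-log cultures at OD 0.5 were exposed to serial dilutions under aerobic conditions at 37 °C for 24 h. Resazurin was then added from a 0.08% stock for 1 h. MIC100 was the lowest concentration where the dye stayed blue (pink means growth). Absorbance was also read at 570 and 600 nm.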

[6] = tested on: Clostridioides difficile; assay: Bactericidal activity against Clostridium difficile ATCC 700057 incubated for 24 hrs […] by MABA; type: functional; settings: ATCC 700057, 24 h
[7] = tested on: Mycobacterium tuberculosis; assay: Bactericidal activity against replicating Mycobacterium tuberculosis H37Rv incubated for 15 days under aerobic condition by MABA; type: functional; settings: 360 h; in short: as §1
[8] = tested on: Bacillus subtilis; assay: Bactericidal activity against Bacillus subtilis ATCC 6051 incubated for 24 hrs under aerobic condition by MABA; type: functional; settings: ATCC 6051, 24 h
[9] = tested on: Staphylococcus aureus; assay: Antibacterial activity against Staphylococcus aureus BAA 44 incubated for 24 hrs under aerobic condition by MABA; type: functional; settings: BAA 44, 24 h, read-out: MIC100; in short: as §3
[10] = tested on: Staphylococcus aureus; assay: Antibacterial activity against Staphylococcus aureus BAA 1683 incubated for 24 hrs under aerobic condition by MABA; type: functional; settings: BAA 1683, 24 h, read-out: MIC100; in short: as §3
[11] = tested on: Staphylococcus aureus; assay: Bactericidal activity against Staphylococcus aureus BAA 44 incubated for 24 hrs under aerobic condition by MABA; type: functional; settings: BAA 44, 24 h
[12] = tested on: Mycolicibacterium smegmatis; assay: Bactericidal activity against Mycobacterium smegmatis ATCC 607 incubated for 48 hrs under aerobic condition by MABA; type: functional; settings: ATCC 607, 48 h
[13] = tested on: Acinetobacter baumannii; assay: Bactericidal activity against Acinetobacter baumannii ATCC 19606 incubated for 24 hrs under aerobic condition by MABA; type: functional; settings: ATCC 19606 = CIP 70.34 = JCM 6841, 24 h
[14] = tested on: Bacillus subtilis; assay: Antibacterial activity against Bacillus subtilis ATCC 6051 incubated for 24 hrs under aerobic condition by MABA; type: functional; settings: ATCC 6051, 24 h, read-out: MIC100; in short: as §3
[15] = tested on: Staphylococcus aureus; assay: Bactericidal activity against Staphylococcus aureus BAA 1683 incubated for 24 hrs under aerobic condition by MABA; type: functional; settings: BAA 1683, 24 h
[16] = tested on: Escherichia coli; assay: Antibacterial activity against Escherichia coli ATCC 10798 incubated for 24 hrs under aerobic condition by MABA; type: functional; settings: ATCC 10798, 24 h, read-out: MIC100; in short: as §3
[17] = tested on: Enterococcus faecalis; assay: Antibacterial activity against Enterococcus faecalis ATCC 349 incubated for 24 hrs under aerobic condition by MABA; type: functional; settings: ATCC 349, 24 h, read-out: MIC100; in short: as §3
[18] = tested on: Staphylococcus aureus; assay: Antibacterial activity against Staphylococcus aureus incubated for 24 hrs under aerobic condition by MABA; type: functional; settings: read-out: MIC100; in short: as §2
[19] = tested on: Vero; assay: Cytotoxicity against African green monkey Vero cells assessed as reduction in cell viability after 72 hrs by MTT assay; type: cell-based; settings: Chlorocebus sabaeus
In short: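 Vero cells were grown in complete EMEM with 10% FBS and exposed for 72 h to 0.78–200 µg/mL. The medium was then swapped for phenol-red-free EMEM and MTT was added. Formazan absorbance was read at 570 nm to give IC50.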

[20] = tested on: Streptococcus pneumoniae; assay: Bactericidal activity against Streptococcus pneumoniae ATCC 6301 incubated for 24 hrs under aerobic condition by MABA; type: functional; settings: ATCC 6301, 24 h
[21] = tested on: Streptococcus pneumoniae; assay: Antibacterial activity against Streptococcus pneumoniae ATCC 6301 incubated for 24 hrs under aerobic condition by MABA; type: functional; settings: ATCC 6301, 24 h, read-out: MIC100; in short: as §3
[22] = tested on: Staphylococcus aureus; assay: Antibacterial activity against Staphylococcus aureus BAA 2094 incubated for 24 hrs under aerobic condition by MABA; type: functional; settings: BAA 2094, 24 h, read-out: MIC100; in short: as §2
[23] = Selectivity index, ratio of IC50 for African green monkey Vero cells to MIC100 for replicating Mycobacterium tuberculosis H37Rv by MABA; type: toxicity; settings: read-out: Selectivity Index
In short: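 Vero cells are cultured in EMEM with 10% FBS and exposed for 72 h to 0.78–200 µg/mL. Medium is switched to phenol-red-free EMEM, MTT is added, and formazan is read at 570 nm to give IC50. The selectivity index is Vero IC50 divided by the MABA MIC.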

[24] = tested on: Streptococcus salivarius; assay: Bactericidal activity against Streptococcus salivarius ATCC 6301 incubated for 24 hrs under aerobic condition by MABA; type: functional; settings: ATCC 6301, 24 h
[25] = tested on: Enterococcus faecalis; assay: Bactericidal activity against Enterococcus faecalis ATCC 19433 incubated for 24 hrs under aerobic condition by MABA; type: functional; settings: ATCC 19433, 24 h
[26] = tested on: Staphylococcus aureus; assay: Antibacterial activity against Staphylococcus aureus ATCC 25923 incubated for 24 hrs under aerobic condition by MABA; type: functional; settings: ATCC 25923, 24 h, read-out: MIC100; in short: as §3
[27] = tested on: Klebsiella pneumoniae; assay: Antibacterial activity against Klebsiella pneumoniae ATCC 12019 incubated for 24 hrs under aerobic condition by MABA; type: functional; settings: ATCC 12019, 24 h, read-out: MIC100; in short: as §3
[28] = tested on: Staphylococcus aureus; assay: Bactericidal activity against Staphylococcus aureus ATCC 25923 incubated for 24 hrs under aerobic condition by MABA; type: functional; settings: ATCC 25923, 24 h
[29] = tested on: Klebsiella pneumoniae; assay: Bactericidal activity against Klebsiella pneumoniae ATCC 12019 incubated for 24 hrs under aerobic condition by MABA; type: functional; settings: ATCC 12019, 24 h
[30] = tested on: Acinetobacter baumannii; assay: Antibacterial activity against Acinetobacter baumannii ATCC 19606 incubated for 24 hrs under aerobic condition by MABA; type: functional; settings: ATCC 19606 = CIP 70.34 = JCM 6841, 24 h, read-out: MIC100; in short: as §3
[31] = tested on: Staphylococcus aureus; assay: Bactericidal activity against Staphylococcus aureus BAA 2094 incubated for 24 hrs under aerobic condition by MABA; type: functional; settings: BAA 2094, 24 h
[32] = tested on: Escherichia coli; assay: Bactericidal activity against Escherichia coli ATCC 10798 incubated for 24 hrs under aerobic condition by MABA; type: functional; settings: ATCC 10798, 24 h
[33] = tested on: Enterococcus faecalis; assay: Bactericidal activity against Enterococcus faecalis ATCC 349 incubated for 24 hrs under aerobic condition by MABA; type: functional; settings: ATCC 349, 24 h
[34] = tested on: Escherichia coli; assay: Inhibition of protein translation/transcription in Escherichia coli S30 cell extract using circular DNA with pBESTluc after 60 mins by luciferase reporter gene assay; type: functional; settings: 1 h
In short: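 E. coli S30 circular-DNA coupled transcription/translation kit with the pBESTluc template (firefly luciferase under the tac promoter). S30 extract, amino acids and premix are combined with compound in DMSO, and the reaction is started with DNA. Incubation is 60 min at 37 °C, stopped on ice, then luciferase luminescence is read.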

[35] = tested on: Staphylococcus aureus; assay: Bactericidal activity against Staphylococcus aureus incubated for 24 hrs under aerobic condition by MABA; type: functional
[36] = Apparent permeability from basolateral to apical side in human Caco2 cells at 10 uM after 2 hrs by LC-MS/MS analysis; type: ADME, cell-based; settings: caco-2, 2 h

CC(=O)NC[C@H]1CN(c2ccc(N3CCOCC3)c(F)c2)C(=O)O1 [LINEZOLID]
inhibition [1]: Active | MIC [2]: 0.6 µg/mL (≈ 1.78 µM) | MIC [3]: 0.2 µg/mL (≈ 0.593 µM) | MIC [4]: 3.13 µg/mL (≈ 9.28 µM) | MIC [5]: 12.5 µg/mL (≈ 37.1 µM) | MBC [6]: 3.13 µg/mL (≈ 9.28 µM) | MBC [7]: 1.61 µg/mL (≈ 4.77 µM) | MBC [8]: 6.25 µg/mL (≈ 18.5 µM) | MIC [9]: > 25 µg/mL | MIC [10]: 12.5 µg/mL (≈ 37.1 µM) | MBC [11]: > 25 µg/mL | MBC [12]: 0.8 µg/mL (≈ 2.37 µM) | MBC [13]: > 25 µg/mL | MIC [14]: 3.13 µg/mL (≈ 9.28 µM) | MBC [15]: 25 µg/mL (≈ 74.1 µM) | MIC [16]: 25 µg/mL (≈ 74.1 µM) | MIC [17]: > 25 µg/mL | MIC [18]: 0.78 µg/mL (≈ 2.31 µM) | IC50 [19]: > 200 µg/mL | MBC [20]: > 25 µg/mL | MIC [21]: 25 µg/mL (≈ 74.1 µM) | MIC [22]: > 25 µg/mL | selectivity ratio [23]: > 333 | MBC [24]: > 25 µg/mL | MBC [25]: 25 µg/mL (≈ 74.1 µM) | MIC [26]: > 25 µg/mL | MIC [27]: 25 µg/mL (≈ 74.1 µM) | MBC [28]: > 25 µg/mL | MBC [29]: > 25 µg/mL | MIC [30]: > 25 µg/mL | MBC [31]: > 25 µg/mL | MBC [32]: > 25 µg/mL | MBC [33]: > 25 µg/mL | IC50 [34]: 0.05 µg/mL (≈ 0.148 µM) | MBC [35]: 1.56 µg/mL (≈ 4.62 µM)

CC[C@@H](CO)NCCN[C@@H](CC)CO [ETHAMBUTOL]
MIC [2]: 0.78 µg/mL (≈ 3.82 µM) | IC50 [19]: > 200 µg/mL | selectivity ratio [23]: > 256

CNC(=C[N+](=O)[O-])NCCSCc1ccc(CN(C)C)o1 [RANITIDINE]
Papp [36]: 1.14 ×10⁻⁶ cm/s
